Reference: ChEMBL document CHEMBL4321819, “Simple Structural Modifications Converting a Bona fide MDM2 PROTAC Degrader into a Molecular Glue Molecule: A Cautionary Tale in the Design of PROTAC Degraders” (J Med Chem, 2019)
Activity calls are given as the source filed them. The calls are words filed in the database; no cut-off is given here.

Assays:
[1] = target: T1, Protein cereblon/Eukaryotic peptide chain release factor GTP-binding subunit ERF3A/DNA damage-binding protein 1/Cullin-4A (Homo sapiens) (UniProt Q96SW2+Q16531+Q13619+P15170); experiment: Protac activity at GSPT1/CUL4/DDB1/CRBN in human RS4:11/IRMI-2 cells harboring p53 hotspot mutation Y236H/R249G assessed as decrease in GSPT1 protein level after 2 hrs by Western blot analysis; assay type: cell-based
T1 sequence (P15170 whole entry, looked up): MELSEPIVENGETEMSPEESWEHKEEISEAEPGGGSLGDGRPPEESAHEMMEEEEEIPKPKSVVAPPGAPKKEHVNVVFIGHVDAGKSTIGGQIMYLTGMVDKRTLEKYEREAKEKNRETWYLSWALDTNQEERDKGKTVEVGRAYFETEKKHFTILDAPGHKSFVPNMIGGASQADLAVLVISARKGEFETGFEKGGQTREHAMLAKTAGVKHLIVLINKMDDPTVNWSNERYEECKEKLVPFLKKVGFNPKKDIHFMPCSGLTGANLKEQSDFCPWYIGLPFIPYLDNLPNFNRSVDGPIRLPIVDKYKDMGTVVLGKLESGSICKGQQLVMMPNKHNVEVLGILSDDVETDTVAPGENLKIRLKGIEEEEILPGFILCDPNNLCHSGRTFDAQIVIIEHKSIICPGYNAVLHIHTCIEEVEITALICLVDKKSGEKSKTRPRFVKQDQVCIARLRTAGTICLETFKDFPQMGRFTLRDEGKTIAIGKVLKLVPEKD
T1 sequence (Q13619 whole entry, looked up): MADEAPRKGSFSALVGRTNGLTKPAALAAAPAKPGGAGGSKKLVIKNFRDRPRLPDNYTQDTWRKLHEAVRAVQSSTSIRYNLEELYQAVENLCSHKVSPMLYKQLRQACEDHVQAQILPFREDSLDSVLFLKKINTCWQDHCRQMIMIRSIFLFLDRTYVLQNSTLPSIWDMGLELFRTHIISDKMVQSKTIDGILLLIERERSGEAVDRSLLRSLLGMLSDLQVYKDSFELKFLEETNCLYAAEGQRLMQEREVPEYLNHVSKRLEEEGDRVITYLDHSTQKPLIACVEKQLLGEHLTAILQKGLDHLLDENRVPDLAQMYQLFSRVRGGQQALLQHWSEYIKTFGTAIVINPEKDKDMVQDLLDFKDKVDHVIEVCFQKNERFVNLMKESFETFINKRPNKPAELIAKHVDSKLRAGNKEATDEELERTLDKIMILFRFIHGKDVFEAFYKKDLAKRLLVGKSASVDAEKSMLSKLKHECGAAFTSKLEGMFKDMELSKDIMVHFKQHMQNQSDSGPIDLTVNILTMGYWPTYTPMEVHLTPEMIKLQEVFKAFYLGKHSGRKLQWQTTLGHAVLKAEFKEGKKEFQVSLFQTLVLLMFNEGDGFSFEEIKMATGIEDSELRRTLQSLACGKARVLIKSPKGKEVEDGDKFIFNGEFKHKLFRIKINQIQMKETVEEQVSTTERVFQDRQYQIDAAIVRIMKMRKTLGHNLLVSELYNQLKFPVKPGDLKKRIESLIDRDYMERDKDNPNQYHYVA
T1 sequence (Q16531 whole entry, looked up): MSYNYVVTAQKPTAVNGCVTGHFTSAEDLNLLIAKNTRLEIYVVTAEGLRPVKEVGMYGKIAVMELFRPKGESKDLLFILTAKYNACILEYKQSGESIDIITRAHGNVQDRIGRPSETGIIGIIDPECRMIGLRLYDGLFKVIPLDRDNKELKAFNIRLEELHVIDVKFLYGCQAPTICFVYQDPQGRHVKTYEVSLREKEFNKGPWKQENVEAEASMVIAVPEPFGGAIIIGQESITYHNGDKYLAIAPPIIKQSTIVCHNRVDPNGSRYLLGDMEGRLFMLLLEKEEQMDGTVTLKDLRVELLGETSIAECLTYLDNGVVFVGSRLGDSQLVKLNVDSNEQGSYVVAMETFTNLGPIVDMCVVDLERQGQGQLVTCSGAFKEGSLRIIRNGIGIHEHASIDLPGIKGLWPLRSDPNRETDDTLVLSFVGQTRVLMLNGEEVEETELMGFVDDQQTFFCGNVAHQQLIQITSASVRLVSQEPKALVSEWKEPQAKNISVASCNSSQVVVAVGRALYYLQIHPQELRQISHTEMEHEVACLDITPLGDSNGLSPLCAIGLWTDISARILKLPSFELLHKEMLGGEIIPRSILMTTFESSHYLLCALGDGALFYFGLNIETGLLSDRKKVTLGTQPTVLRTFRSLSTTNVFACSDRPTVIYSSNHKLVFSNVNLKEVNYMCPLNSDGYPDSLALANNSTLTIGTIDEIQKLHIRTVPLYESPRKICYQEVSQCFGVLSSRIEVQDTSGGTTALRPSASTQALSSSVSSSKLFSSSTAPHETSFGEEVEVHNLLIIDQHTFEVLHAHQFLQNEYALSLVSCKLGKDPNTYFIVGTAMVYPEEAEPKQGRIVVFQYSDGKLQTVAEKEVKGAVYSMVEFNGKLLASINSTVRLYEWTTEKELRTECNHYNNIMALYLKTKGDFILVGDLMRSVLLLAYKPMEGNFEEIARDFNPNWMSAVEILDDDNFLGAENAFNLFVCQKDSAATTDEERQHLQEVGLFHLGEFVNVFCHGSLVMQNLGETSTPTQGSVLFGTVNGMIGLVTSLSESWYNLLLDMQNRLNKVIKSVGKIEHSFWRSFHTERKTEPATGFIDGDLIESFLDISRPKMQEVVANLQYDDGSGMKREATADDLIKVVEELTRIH
T1 sequence (Q96SW2 whole entry, looked up): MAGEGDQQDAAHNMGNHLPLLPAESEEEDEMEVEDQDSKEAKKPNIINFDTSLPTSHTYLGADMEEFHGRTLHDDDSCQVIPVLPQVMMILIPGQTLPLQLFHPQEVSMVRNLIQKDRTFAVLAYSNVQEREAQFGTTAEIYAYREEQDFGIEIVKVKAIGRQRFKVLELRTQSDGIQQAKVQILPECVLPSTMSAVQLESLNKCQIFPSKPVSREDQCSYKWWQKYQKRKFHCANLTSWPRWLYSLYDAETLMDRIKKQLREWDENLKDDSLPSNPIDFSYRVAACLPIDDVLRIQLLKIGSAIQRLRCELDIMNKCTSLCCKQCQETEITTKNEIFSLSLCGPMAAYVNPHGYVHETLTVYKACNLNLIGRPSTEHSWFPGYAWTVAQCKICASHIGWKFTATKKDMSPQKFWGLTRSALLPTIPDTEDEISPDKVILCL
Outline: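 RS4;11 (wild-type p53) or RS4;11/IRMI-2 (MDM2 inhibitor-resistant derivative, mutant p53) cells kept in RPMI 1640 with 10% FBS at 37 °C, 5% CO₂. 2×10^6 cells/well treated at the indicated concentrations and times, then lysed in ice-cold lysis buffer with protease inhibitor. GSPT1 detected by Western blot with a specific antibody.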

[2] = target: T2, E3 ubiquitin-protein ligase Mdm2 (Homo sapiens, UniProt Q00987); experiment: Induction of MDM2 degradation in human RS4:11 cells assessed as upregulation of p53 at 1 to 30 nM after 2 hrs by Western blot analysis; assay type: cell-based
Outline: (§1)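 Western blots of MDM2 and p53 protein were run on RS4;11 cells (wild-type p53) in RPMI 1640 with 10% FBS. 2×10^6 cells/well were treated at the indicated concentrations for 1 h or 2 h. Lysis was in ice-cold buffer with protease inhibitor, followed by probing with specific antibodies.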
Target sequence in this assay (Q00987 whole entry, looked up): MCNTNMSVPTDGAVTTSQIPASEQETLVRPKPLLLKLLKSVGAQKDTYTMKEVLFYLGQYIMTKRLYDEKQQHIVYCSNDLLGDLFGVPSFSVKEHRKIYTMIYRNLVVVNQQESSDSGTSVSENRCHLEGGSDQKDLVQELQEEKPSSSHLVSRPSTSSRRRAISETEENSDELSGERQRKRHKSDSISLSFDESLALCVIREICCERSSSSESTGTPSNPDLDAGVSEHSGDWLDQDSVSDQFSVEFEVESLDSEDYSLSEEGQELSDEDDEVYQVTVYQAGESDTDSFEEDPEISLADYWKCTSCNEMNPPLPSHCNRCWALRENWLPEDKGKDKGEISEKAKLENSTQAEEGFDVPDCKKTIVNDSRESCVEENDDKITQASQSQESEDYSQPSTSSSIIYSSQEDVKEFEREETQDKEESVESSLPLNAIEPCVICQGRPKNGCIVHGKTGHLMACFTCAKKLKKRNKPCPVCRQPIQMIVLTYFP

[3] = Antiproliferative activity against human RS4:11/IRMI-2 cells harboring p53 hotspot mutation Y236H/R249G assessed as MDM2-independent cell growth inhibition after 4 days by WST-8 assay; assay type: functional, cell-based; conditions: RS4-11, 96 h
Outline: (§2)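 Leukemia cells seeded at 10000–20000 cells/well, breast cancer lines at 5000–10000 cells/well. Serially diluted compound added, then 4 days at 37 °C, 5% CO2. Growth read with WST-8 reagent after at least 1 h, absorbance at 450 nm. RS4;11, MOLM-13 and breast lines were grown in RPMI 1640; MV-4-11 and HL-60 in IMDM; all with 10% FBS. Mean ± SE, at least three independent experiments.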

MDA-MB-468 [4] = experiment: Antiproliferative activity against human MDA-MB-468 cells assessed as cell growth inhibition after 4 days in presence of control siRNA for 3 days followed by compound treatment by WST-8 assay; assay type: functional, cell-based
[5] = target: Cellular tumor antigen p53 (Homo sapiens) (UniProt P04637); experiment: Activation of p53 in human RS4:11 cells assessed as increase in MDM2 mRNA expression at 3 nM after 1 to 2 hrs by qRT-PCR analysis; assay type: cell-based
Chain of Cellular tumor antigen p53 (Homo sapiens) (P04637 whole entry, looked up): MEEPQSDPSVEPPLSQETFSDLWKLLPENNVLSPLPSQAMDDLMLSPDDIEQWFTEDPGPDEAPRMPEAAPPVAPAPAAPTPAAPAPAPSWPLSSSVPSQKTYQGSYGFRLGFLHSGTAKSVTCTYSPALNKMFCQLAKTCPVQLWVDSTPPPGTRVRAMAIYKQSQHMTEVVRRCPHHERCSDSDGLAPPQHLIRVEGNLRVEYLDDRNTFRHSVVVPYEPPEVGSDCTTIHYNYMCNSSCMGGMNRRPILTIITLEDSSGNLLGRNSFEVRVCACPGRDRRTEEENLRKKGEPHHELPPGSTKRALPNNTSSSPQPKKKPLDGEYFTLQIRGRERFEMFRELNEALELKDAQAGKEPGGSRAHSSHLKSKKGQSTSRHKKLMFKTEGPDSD
Outline: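 RS4;11 cells (RPMI 1640, 10% FBS, 37 °C, 5% CO2) treated with 3 nM or 10 nM compound; total RNA extracted and mRNA of p53 targets MDM2, CDKN1A, PUMA and BAX quantified by qRT-PCR. Mean ± standard error from at least three independent experiments.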

MDA-MB-468 [6] = experiment: Antiproliferative activity against human MDA-MB-468 cells transfected with CRBN siRNA LQ-021086-10-0002 assessed as cell growth inhibition after 4 days by WST-8 assay; assay type: functional, cell-based; conditions: MDA-MB-468, 96 h
Outline: (§3)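 MDA-MB-231 or MDA-MB-468 cells transfected for 2 days using Lipofectamine RNAiMAX with MDM2 siRNA, one of two CRBN siRNAs, or non-targeting control siRNA. Compound then added and growth read by WST-8 at 450 nm.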

[7] = target: T3, Eukaryotic peptide chain release factor GTP-binding subunit ERF3A (Homo sapiens, UniProt P15170); experiment: Induction of GSPT1 degradation in human MDA-MB-231 cells transfected with CRBN siRNA LQ-021086-10-0002 assessed as decrease in GSPT1 protein level at 0.1 uM after 2 to 24 hrs by Western blot analysis; assay type: cell-based
T3 sequence (P15170 whole entry): as the sequence (P15170 whole entry, looked up) above
Outline: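 MDA-MB-231 cells transfected with CRBN or non-targeting siRNA, then exposed to 0.1 μM compound for 2 h or 24 h. Lysed in ice-cold lysis buffer with protease inhibitor; GSPT1 and cereblon probed by Western blot.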

[8] = target: T1, Protein cereblon/Eukaryotic peptide chain release factor GTP-binding subunit ERF3A/DNA damage-binding protein 1/Cullin-4A (Homo sapiens); experiment: Protac activity at GSPT1/CUL4/DDB1/CRBN in human RS4:11 cells expressing wild type p53 assessed as decrease in GSPT1 protein level by measuring fold change of protein level before and after treatment at 0.1 uM measured after 3 hrs relative to control
[9] = target: T2, E3 ubiquitin-protein ligase Mdm2; experiment: Displacement of PMDM6-F fluorescent probe from human recombinant His-tagged MDM2 (1 to 118 residues) after 15 mins by fluorescence polarization assay
Outline: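 Recombinant human His-tagged MDM2 (residues 1–118) with a FAM-labelled p53-based peptide as fluorescent probe; competitive fluorescence-polarization binding. Mean ± standard error from at least three independent experiments.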
Target sequence in this assay (Q00987 whole entry): as the sequence (Q00987 whole entry, looked up) above

MDA-MB-468 [10] = experiment: Antiproliferative activity against human MDA-MB-468 cells assessed as cell growth inhibition after 4 days in presence of control siRNA for 2 days followed by compound treatment by WST-8 assay; assay type: functional, cell-based; outline: as §3
[11] = target: T3, Eukaryotic peptide chain release factor GTP-binding subunit ERF3A; experiment: Induction of GSPT1 degradation in human RS4:11 cells at 0.1 uM pretreated with Nedd8 inhibitor MLN4924 followed by compound treatment after 2 hrs by Western blot analysis
MDA-MB-231 [12] = experiment: Antiproliferative activity against human MDA-MB-231 cells transfected with CRBN siRNA LQ-021086-11-0002 assessed as cell growth inhibition after 4 days by WST-8 assay; assay type: functional, cell-based; conditions: MDA-MB-231, 96 h; outline: as §3
MDA-MB-468 [13] = experiment: Antiproliferative activity against human MDA-MB-468 cells transfected with CRBN siRNA LQ-021086-11-0002 assessed as cell growth inhibition after 4 days by WST-8 assay; assay type: functional, cell-based; conditions: MDA-MB-468, 96 h; outline: as §3
[14] = target: T2, E3 ubiquitin-protein ligase Mdm2; experiment: Induction of MDM2 degradation in human RS4:11 cells assessed as downregulation of MDM2 at 1 to 30 nM after 2 hrs by Western blot analysis; assay type: cell-based; outline: as §1
Target sequence in this assay (Q00987 whole entry, looked up): as above

[15] = Antiproliferative activity against human RS4:11/IRMI-2 cells harboring p53 hotspot mutation Y236H/R249G assessed as cell growth inhibition without interaction with cereblon after 4 days by WST-8 assay; assay type: functional, cell-based; conditions: RS4-11, 96 h; outline: as §2
MDA-MB-231 [16] = experiment: Antiproliferative activity against human MDA-MB-231 cells harboring mutant p53 assessed as cell growth inhibition after 4 days by WST-8 assay; assay type: functional, cell-based; conditions: MDA-MB-231, 96 h; outline: as §2

O=C1CCC(N2Cc3c(CCCCCNC(=O)[C@@H]4NC5(CCCCC5)[C@@]5(C(=O)Nc6cc(Cl)ccc65)[C@H]4c4cccc(Cl)c4F)cccc3C2=O)C(=O)N1 (stereo partly specified)
Activity [1]: Active
Activity [2]: inactive
IC50 [3]: 2.6 nM
IC50 (MDA-MB-468 [4]): 62 nM
Activity [5]: inactive
IC50 (MDA-MB-468 [6]): > 1000 nM
Activity [7]: inactive
fold change [8]: 5.3
IC50 [9]: 67.5 nM
IC50 (MDA-MB-468 [10]): 31.1 nM
Activity [11]: inactive
IC50 (MDA-MB-231 [12]): > 3000 nM
IC50 (MDA-MB-468 [13]): > 1000 nM
Activity [14]: Active
IC50 [15]: 2.6 nM
IC50 (MDA-MB-231 [16]): 39.4 nM
